From ChEMBL document CHEMBL1134796, “Indenopyrazoles as novel cyclin dependent kinase (CDK) inhibitors” (J Med Chem, 2001)

What was measured:
HCT-116 = assay: Inhibition of HCT116 cell proliferation; assay type: functional, cell-based; details: Homo sapiens
Outline: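 HCT116 cells cultured with compound at increasing concentrations. At selected time points, cells fixed with trichloroacetic acid and stained with sulforhodamine B. Unbound dye washed off, and bound dye extracted for optical density reading.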

[1] = target: Cyclin-dependent kinase 2/cyclin E (Homo sapiens, UniProt P24941); assay: Inhibition of Cyclin-dependent kinase 2-cyclin E; assay type: protein-complex assay
Outline: (§1)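 Lysates of insect cells expressing the cdk and its cyclin partner, run in kinase buffer with ³²P-ATP, GST-Rb fusion substrate and the compound at varying concentrations. Reaction stopped with excess EDTA. GST-Rb captured on GSH-Sepharose beads, washed, and counted by scintillation. IC50 is the concentration giving 50% inhibition of kinase activity.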

[2] = target: Cyclin-dependent kinase 4/cyclin D1 (Homo sapiens, UniProt P11802); assay: Inhibition of Cyclin Dependent Kinase 4 cyclin D1; assay type: protein-complex assay; outline: as §1
Mus musculus [3] = assay: In vivo antitumor activity in mice at 7.5 mg/kg/day (dosing schedule Q1DX14); 5/8; assay type: functional
Outline: (§2)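 Female nude mice bearing HCT116 human colon carcinoma xenografts (1 × 10⁷ cells/animal, injected s.c. into the inguinal region). Drug was given ip once daily for 14 days, starting 7 days after cell injection. On day 15 after dosing, tumors were excised and weighed. Tumor growth inhibition index (%) = (1 − mean net tumor weight treated/control) × 100. Survivors reflect acute drug toxicity.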

Mus musculus [4] = assay: In vivo antitumor activity in mice at 7.5 mg/kg/day (dosing schedule Q1DX14); assay type: functional
Outline: (§3)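 Female nude mice carrying HCT116 human colon carcinoma xenografts, 1 × 10⁷ cells injected subcutaneously into the inguinal region. Drug given intraperitoneally once daily for 14 days, starting 7 days after cell injection. Tumors excised and weighed on day 15 post-dosing. Growth inhibition index (%) = (1 − mean net tumor weight treated/mean net tumor weight control) × 100.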

Mus musculus [5] = assay: In vivo antitumor activity in mice at 30 mg/kg/day (dosing schedule Q1DX14); 8/8; assay type: functional; outline: as §2
Mus musculus [6] = assay: In vivo antitumor activity in mice at 10 mg/kg/day (dosing schedule Q1DX14); 8/8; assay type: functional; outline: as §2
Mus musculus [7] = assay: In vivo antitumor activity in mice at 30 mg/kg/day (dosing schedule Q1DX14); assay type: functional; outline: as §3
Mus musculus [8] = assay: In vivo antitumor activity in mice at 3 mg/kg/day (dosing schedule Q1DX14); assay type: functional; outline: as §3
Mus musculus [9] = assay: In vivo antitumor activity in mice at 3 mg/kg/day (dosing schedule Q1DX14); 8/8; assay type: functional; outline: as §2
AG1523 = assay: Cytotoxic effect on human AG1523 fibroblast cells; assay type: functional, cell-based
Mus musculus [10] = assay: In vivo antitumor activity in mice at 10 mg/kg/day (dosing schedule Q1DX14); assay type: functional; outline: as §3
[11] = Inhibition of protein kinase A (PKA)
[12] = target: Tyrosine-protein kinase ABL1 (Homo sapiens, UniProt P00519); assay: Inhibition of c-Abl kinase
Protein kinase C (PKC) = assay: Inhibition of protein kinase C (PKC); assay type: protein assay
Mus musculus [13] = assay: In vivo antitumor activity in mice at 1 mg/kg/day (dosing schedule Q1DX14); 8/8; assay type: functional; outline: as §2
Mus musculus [14] = assay: In vivo antitumor activity in mice at 1 mg/kg/day (dosing schedule Q1DX14); assay type: functional; outline: as §3

Sequence of Cyclin-dependent kinase 4/cyclin D1 (P11802 whole entry): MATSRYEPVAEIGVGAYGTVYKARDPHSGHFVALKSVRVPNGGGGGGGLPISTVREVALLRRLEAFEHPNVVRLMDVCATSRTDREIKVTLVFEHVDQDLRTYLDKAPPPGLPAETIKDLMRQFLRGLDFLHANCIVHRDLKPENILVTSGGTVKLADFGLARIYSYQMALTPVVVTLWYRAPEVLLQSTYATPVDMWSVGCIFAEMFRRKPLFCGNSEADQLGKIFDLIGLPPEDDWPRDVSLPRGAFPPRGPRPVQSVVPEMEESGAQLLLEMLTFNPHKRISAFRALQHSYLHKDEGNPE
Sequence of Cyclin-dependent kinase 4/cyclin D1 (P24385 whole entry, further chain): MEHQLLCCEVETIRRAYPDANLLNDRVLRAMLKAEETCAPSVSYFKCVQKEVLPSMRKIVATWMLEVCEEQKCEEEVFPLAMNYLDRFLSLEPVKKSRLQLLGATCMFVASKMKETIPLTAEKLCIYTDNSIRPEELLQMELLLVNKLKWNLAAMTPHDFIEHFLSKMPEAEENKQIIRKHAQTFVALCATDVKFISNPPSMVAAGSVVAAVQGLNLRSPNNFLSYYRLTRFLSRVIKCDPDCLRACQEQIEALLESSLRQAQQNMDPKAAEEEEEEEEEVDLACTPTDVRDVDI
Sequence of Tyrosine-protein kinase ABL1 (P00519 whole entry): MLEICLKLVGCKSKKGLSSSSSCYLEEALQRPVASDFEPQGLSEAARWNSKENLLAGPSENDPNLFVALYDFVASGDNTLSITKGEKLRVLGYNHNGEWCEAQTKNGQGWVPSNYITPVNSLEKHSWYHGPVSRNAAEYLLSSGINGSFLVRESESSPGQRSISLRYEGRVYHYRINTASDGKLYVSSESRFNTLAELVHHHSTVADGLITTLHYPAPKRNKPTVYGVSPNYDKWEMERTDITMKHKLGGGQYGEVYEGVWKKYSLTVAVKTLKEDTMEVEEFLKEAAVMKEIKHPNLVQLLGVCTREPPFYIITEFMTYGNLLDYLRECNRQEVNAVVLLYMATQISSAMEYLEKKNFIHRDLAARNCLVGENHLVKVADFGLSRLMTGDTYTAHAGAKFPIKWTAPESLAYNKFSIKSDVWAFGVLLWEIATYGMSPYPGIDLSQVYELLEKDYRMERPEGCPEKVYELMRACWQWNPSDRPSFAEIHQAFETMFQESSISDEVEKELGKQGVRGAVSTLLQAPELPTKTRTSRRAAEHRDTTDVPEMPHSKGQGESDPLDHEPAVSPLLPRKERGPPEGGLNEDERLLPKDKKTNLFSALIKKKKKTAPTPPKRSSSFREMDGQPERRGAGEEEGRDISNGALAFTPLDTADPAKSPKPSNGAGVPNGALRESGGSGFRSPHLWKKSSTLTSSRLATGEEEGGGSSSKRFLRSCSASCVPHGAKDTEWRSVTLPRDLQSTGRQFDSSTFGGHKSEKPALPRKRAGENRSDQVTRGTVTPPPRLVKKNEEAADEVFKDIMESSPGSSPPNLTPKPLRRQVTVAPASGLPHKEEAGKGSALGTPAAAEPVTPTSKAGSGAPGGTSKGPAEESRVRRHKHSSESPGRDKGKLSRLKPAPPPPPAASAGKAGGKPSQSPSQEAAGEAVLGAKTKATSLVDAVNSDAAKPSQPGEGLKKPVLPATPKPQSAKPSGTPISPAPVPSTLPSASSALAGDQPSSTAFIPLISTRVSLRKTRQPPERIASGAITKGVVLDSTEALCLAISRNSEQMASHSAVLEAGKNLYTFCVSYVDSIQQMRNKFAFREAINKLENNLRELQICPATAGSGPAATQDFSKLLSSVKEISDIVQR

| Structure (SMILES) | IC50 (HCT-116) | IC50 [1] | IC50 [2] | IC50 (AG1523) | other results |
| --- | --- | --- | --- | --- | --- |
| COc1ccc(-c2[nH]nc3c2C(=O)c2c(NC(C)=O)cccc2-3)cc1 | 2.7 µM | 0.27 µM | 0.45 µM |  |  |
| CN1CCC(c2c(O)cc(O)c3c(=O)cc(-c4ccccc4Cl)oc23)[C@@H](O)C1 (mixture of isomers) |  |  |  |  | No. survived (Mus musculus [3]): 5; Tumor weight (Mus musculus [4]): 538 mg; inhibition in vivo at 7.5 mg/kg/day (Mus musculus [4]): 50% |
| COc1ccc(-c2[nH]nc3c2C(=O)c2c(NC=O)cccc2-3)cc1 | 0.69 µM | 0.08 µM | 0.2 µM | > 63 µM | No. survived (Mus musculus [5]): 8; No. survived (Mus musculus [6]): 8; Tumor weight (Mus musculus [7]): 608 mg; inhibition in vivo at 30 mg/kg/day (Mus musculus [7]): 43%; Tumor weight (Mus musculus [8]): 1171 mg; inhibition in vivo at 3 mg/kg/day (Mus musculus [8]): 0%; No. survived (Mus musculus [9]): 8; Tumor weight (Mus musculus [10]): 871 mg; inhibition in vivo at 10 mg/kg/day (Mus musculus [10]): 19% |
| CO[C@@]12[C@H](COC(N)=O)C3=C(C(=O)C(C)=C(N)C3=O)N1C[C@@H]1N[C@@H]12 [MITOMYCIN] |  |  |  |  | No. survived (Mus musculus [13]): 8; Tumor weight (Mus musculus [14]): 455 mg; inhibition in vivo at 1 mg/kg/day (Mus musculus [14]): 58% |

More lines, main results first:

| IC50 (HCT-116) | IC50 [1] | IC50 [2] | Structure (SMILES) | IC50 (AG1523) | other results |
| --- | --- | --- | --- | --- | --- |
|  | 41 µM | > 250 µM | COc1ccc(-c2[nH]nc3c2C(=O)c2c(NC(=O)c4ccccc4)cccc2-3)cc1 |  |  |
| 2.9 µM | 1.4 µM | 35 µM | COc1ccc(-c2[nH]nc3c2C(=O)c2c(NC(=O)C(C)C)cccc2-3)cc1 | > 28 µM |  |
| 7.5 µM | 2.1 µM | 45 µM | COc1ccc(-c2[nH]nc3c2C(=O)c2c(NC(=O)C(C)(C)C)cccc2-3)cc1 |  |  |
|  | 26 µM | 45 µM | COc1ccc(-c2[nH]nc3c2C(=O)c2ccccc2-3)cc1 |  | IC50 [11]: 239 µM; IC50 [12]: > 725 µM; IC50 (Protein kinase C (PKC)): > 725 µM |
| 0.4 µM | 0.038 µM | 0.48 µM | COc1ccc(-c2[nH]nc3c2C(=O)c2c(NC(=O)Cc4ccc(N)cc4)cccc2-3)cc1 | > 24 µM |  |
